pIC50: −log10 of the molar value.
Key:
[1] = target: Hepatocyte growth factor receptor (Homo sapiens, UniProt P08581); experiment: Inhibition of cMet (unknown origin) using poly (Glu, Tyr) 4:1 as substrate after 30 mins by HTRF assay
HT-29 = experiment: Cytotoxicity against human HT-29 cells assessed as reduction in cell growth after 72 hrs by MTT assay; conditions: HT-29, 72 h
A549 = experiment: Cytotoxicity against human A549 cells assessed as reduction in cell growth after 72 hrs by MTT assay; conditions: A549, 72 h
MCF7 = experiment: Cytotoxicity against human MCF7 cells assessed as reduction in cell growth after 72 hrs by MTT assay; format: functional, cell-based; conditions: MCF7, 72 h
How it was run: (§1)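 Cells grown in MEM with 10% FBS were seeded at about 4 × 10³ cells/well and held 24 h at 37 °C in 5% CO₂. Compounds were then added and cells cultured 72 h. IC50 is the average of triplicate determinations.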

[2] = Cytotoxicity against human PC3 cells assessed as reduction in cell growth after 72 hrs by MTT assay; format: functional, cell-based; conditions: PC-3, 72 h; how it was run: as §1
[3] = target: T1, Receptor-type tyrosine-protein kinase FLT3 (Homo sapiens, UniProt P36888); experiment: Inhibition of FLT3 (unknown origin) using poly (Glu, Tyr) 4:1 as substrate after 30 mins by HTRF assay
T1 sequence (P36888 whole entry): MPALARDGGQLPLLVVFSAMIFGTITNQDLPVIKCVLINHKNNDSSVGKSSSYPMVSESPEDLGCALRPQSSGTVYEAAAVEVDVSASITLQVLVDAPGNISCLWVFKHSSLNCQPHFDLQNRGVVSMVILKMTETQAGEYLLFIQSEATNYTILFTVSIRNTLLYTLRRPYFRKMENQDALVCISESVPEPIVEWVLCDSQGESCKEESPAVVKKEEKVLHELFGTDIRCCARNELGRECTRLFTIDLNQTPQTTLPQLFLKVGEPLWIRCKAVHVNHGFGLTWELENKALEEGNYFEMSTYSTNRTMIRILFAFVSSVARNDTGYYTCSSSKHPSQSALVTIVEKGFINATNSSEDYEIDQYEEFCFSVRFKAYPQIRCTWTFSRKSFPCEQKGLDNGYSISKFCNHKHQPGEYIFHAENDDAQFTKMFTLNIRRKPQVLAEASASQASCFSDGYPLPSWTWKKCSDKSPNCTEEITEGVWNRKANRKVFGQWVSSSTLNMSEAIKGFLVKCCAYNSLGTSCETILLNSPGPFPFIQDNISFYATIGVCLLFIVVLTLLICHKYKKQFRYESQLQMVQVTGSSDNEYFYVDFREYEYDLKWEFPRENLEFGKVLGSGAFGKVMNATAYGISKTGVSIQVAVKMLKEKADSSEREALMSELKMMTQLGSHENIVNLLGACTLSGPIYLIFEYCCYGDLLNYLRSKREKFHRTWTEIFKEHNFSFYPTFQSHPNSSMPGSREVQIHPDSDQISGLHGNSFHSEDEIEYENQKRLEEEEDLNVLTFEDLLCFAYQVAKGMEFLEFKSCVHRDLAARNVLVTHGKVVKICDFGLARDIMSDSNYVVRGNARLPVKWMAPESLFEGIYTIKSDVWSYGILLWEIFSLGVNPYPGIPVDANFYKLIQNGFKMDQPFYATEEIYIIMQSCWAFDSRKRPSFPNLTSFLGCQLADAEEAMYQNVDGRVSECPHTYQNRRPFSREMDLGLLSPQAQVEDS
How it was run: (§2)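 HTRF tyrosine-kinase assay with purified enzyme on preloaded poly(Glu,Tyr) 4:1 substrate (20 μg/mL). ATP was added from a 10 mM solution in HEPES buffer (50 mM, pH 7.0, with Mg²⁺, Mn²⁺, DTT, 0.1% NaN₃), and compounds in 1% DMSO.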

[4] = target: Platelet-derived growth factor receptor beta (Homo sapiens, UniProt P09619); experiment: Inhibition of PDGFRbeta (unknown origin) using poly (Glu, Tyr) 4:1 as substrate after 30 mins by HTRF assay; how it was run: as §2
Chain of Platelet-derived growth factor receptor beta (P09619 whole entry): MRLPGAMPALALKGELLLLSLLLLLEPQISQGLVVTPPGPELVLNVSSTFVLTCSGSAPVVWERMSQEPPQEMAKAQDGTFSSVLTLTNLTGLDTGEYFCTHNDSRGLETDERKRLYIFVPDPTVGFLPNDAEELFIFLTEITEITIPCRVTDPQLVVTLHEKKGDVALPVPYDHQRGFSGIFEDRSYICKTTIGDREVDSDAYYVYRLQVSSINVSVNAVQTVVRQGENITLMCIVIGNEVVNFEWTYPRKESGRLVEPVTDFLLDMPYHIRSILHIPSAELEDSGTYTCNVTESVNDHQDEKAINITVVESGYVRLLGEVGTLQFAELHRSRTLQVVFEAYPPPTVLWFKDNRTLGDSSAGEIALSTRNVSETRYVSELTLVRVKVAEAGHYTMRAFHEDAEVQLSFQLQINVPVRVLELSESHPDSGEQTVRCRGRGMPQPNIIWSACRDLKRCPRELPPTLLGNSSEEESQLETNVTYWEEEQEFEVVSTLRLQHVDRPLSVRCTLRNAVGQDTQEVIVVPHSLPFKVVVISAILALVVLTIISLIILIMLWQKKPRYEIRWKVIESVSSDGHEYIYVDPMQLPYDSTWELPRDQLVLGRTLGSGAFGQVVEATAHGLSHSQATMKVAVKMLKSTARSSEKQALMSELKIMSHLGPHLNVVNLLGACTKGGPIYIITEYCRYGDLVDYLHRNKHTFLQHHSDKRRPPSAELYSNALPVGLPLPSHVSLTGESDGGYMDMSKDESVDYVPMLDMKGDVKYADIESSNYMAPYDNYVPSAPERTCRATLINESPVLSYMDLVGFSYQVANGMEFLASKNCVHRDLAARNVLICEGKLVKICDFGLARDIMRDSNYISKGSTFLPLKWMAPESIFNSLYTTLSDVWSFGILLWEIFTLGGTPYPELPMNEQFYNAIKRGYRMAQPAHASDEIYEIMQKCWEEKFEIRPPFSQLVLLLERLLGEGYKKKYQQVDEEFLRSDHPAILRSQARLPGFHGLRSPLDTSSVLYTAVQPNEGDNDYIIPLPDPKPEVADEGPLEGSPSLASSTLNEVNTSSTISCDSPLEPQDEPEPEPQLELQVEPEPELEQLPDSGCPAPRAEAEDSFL

[5] = target: Vascular endothelial growth factor receptor 2 (Homo sapiens, UniProt P35968); experiment: Inhibition of KDR (unknown origin) using poly (Glu, Tyr) 4:1 as substrate after 30 mins by HTRF assay; how it was run: as §2
Chain of Vascular endothelial growth factor receptor 2 (P35968 whole entry): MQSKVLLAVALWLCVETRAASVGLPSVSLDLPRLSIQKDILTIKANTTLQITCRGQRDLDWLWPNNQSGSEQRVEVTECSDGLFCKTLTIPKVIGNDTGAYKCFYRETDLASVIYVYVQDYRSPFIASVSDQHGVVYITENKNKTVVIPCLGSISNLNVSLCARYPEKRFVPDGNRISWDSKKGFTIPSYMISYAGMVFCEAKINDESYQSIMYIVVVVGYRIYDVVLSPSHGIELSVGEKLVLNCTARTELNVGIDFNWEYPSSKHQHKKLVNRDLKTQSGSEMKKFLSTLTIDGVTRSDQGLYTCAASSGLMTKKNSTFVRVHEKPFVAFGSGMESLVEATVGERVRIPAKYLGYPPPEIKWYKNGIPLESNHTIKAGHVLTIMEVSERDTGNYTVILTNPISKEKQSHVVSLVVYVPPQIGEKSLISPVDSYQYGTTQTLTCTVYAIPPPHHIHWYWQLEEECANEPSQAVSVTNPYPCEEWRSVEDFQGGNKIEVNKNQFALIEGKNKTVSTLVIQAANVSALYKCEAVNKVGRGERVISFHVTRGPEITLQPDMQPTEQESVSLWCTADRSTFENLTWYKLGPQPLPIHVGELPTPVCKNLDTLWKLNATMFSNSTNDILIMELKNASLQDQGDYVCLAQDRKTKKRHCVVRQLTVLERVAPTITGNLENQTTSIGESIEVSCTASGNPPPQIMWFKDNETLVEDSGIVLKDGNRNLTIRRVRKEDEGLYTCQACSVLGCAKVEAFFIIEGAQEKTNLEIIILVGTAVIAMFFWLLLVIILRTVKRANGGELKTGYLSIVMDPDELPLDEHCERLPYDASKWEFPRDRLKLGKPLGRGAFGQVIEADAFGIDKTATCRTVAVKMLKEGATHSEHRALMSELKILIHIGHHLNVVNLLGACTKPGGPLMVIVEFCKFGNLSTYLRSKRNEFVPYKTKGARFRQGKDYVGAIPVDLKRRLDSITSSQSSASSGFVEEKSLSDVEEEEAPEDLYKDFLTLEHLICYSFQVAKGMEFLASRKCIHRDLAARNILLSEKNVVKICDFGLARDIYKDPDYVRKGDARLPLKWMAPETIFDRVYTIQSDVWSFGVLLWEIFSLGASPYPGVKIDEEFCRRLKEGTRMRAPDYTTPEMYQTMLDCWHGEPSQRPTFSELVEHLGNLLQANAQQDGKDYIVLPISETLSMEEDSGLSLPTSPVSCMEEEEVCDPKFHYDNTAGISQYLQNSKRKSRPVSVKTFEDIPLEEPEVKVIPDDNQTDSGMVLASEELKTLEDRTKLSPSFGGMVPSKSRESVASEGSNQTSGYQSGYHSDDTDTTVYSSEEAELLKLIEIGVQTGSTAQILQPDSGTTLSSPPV

[6] = target: Mast/stem cell growth factor receptor Kit (Homo sapiens, UniProt P10721); experiment: Inhibition of cKit (unknown origin) using poly (Glu, Tyr) 4:1 as substrate after 30 mins by HTRF assay; how it was run: as §2
Chain of Mast/stem cell growth factor receptor Kit (P10721 whole entry): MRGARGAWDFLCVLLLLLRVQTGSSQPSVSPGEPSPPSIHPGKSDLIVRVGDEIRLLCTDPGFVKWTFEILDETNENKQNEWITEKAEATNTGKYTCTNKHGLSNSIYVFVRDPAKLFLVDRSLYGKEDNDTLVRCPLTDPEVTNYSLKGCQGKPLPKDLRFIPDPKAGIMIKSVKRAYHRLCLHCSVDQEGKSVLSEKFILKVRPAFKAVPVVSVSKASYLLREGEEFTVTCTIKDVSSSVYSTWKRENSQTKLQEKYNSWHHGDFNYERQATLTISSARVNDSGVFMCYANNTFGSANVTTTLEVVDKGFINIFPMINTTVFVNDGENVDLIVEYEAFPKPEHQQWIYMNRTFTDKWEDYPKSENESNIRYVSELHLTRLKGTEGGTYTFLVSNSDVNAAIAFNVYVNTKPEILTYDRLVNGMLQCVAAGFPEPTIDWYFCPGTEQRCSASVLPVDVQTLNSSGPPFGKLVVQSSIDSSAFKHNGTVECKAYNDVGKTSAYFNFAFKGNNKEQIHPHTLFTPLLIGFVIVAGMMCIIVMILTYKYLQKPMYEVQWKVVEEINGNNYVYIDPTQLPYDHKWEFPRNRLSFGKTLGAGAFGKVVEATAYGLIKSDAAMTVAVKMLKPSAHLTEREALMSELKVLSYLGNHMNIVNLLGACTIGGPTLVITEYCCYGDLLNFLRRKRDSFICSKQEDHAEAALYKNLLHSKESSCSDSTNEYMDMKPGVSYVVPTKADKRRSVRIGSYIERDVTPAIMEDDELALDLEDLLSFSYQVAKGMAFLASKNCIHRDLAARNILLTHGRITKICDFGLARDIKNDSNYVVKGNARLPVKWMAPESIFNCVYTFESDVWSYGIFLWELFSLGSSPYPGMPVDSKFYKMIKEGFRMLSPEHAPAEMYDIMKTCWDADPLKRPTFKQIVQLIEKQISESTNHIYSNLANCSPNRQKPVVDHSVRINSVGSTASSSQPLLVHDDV

Chain of Hepatocyte growth factor receptor (P08581 whole entry): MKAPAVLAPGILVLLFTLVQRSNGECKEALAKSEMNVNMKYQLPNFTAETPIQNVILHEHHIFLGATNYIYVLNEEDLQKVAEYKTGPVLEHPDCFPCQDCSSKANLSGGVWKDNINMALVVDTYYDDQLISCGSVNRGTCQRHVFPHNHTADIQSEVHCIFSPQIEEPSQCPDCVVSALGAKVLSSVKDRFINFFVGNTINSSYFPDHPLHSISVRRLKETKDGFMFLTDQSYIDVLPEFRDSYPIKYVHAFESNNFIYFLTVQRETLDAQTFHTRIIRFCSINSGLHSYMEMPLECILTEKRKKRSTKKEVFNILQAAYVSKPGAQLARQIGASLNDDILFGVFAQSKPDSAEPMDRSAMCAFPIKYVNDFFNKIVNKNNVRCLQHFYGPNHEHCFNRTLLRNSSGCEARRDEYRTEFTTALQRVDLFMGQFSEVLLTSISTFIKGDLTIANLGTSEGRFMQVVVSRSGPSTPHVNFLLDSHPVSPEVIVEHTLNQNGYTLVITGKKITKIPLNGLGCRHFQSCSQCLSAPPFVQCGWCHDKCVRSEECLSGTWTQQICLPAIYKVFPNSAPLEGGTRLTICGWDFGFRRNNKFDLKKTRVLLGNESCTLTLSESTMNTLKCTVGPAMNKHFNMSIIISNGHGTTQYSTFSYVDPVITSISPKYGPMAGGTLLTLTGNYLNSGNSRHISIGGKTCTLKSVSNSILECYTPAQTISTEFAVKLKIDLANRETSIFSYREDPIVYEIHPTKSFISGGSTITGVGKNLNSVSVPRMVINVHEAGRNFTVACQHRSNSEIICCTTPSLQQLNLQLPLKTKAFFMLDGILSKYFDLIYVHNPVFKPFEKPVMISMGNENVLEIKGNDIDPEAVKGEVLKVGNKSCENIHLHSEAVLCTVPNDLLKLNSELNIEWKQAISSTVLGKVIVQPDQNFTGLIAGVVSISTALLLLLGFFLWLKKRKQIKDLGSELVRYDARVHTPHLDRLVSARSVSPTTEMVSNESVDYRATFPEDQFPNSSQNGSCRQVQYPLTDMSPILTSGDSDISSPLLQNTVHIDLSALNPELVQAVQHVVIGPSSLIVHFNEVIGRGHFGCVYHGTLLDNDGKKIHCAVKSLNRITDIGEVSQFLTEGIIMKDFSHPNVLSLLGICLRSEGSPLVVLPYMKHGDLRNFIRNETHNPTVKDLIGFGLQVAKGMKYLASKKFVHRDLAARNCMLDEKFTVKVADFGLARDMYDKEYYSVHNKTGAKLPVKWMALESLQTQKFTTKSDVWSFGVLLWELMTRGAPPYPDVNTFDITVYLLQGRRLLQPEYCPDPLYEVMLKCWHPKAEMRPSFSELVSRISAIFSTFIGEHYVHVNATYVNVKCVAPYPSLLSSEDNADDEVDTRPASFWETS

`O=C(Nc1ccc(Oc2ccnc3[nH]ccc23)c(F)c1)c1nnn(-c2ccc(F)cc2)c1C(F)(F)F` gave a pIC50 [1] of 8.77, a pIC50 (HT-29) of 7.54 and a pIC50 (A549) of 7.09. It also gave a pIC50 (MCF7) of 6.96, a pIC50 [2] of 5.82 and a pIC50 [3] of 8.69. For the same molecule, the pIC50 [4] was 8.34, the pIC50 [5] was 7.06 and the pIC50 [6] was 6.49.

Molecule `O=C(Nc1ccc(Oc2ccnc3[nH]ccc23)c(F)c1)c1nnn(-c2ccccc2F)c1C(F)(F)F` has a pIC50 (HT-29) of 7.14, a pIC50 (A549) of 6.72 and a pIC50 (MCF7) of 6.55. It also gave a pIC50 [2] of 5.67.

Molecule `Cc1c(C(=O)Nc2ccc(Oc3ccnc4[nH]ccc34)c(F)c2)nnn1-c1ccc(F)cc1` has a pIC50 (HT-29) of 6.92, a pIC50 (A549) of 6.82 and a pIC50 (MCF7) of 6.77. The pIC50 [2] was 5.36.

Work on `COc1ccc(-n2nnc(C(=O)Nc3ccc(Oc4ccnc5[nH]ccc45)cc3)c2C(F)(F)F)cc1` yielded a pIC50 (HT-29) of 6.54, a pIC50 (A549) of 6.34 and a pIC50 (MCF7) of 6.24. The pIC50 [2] was 5.31.

Molecule `O=C(Nc1ccc(Oc2ccnc3[nH]ccc23)cc1)c1nnn(-c2ccc(Cl)c(C(F)(F)F)c2)c1C(F)(F)F` has a pIC50 (HT-29) of 5.82 and a pIC50 (A549) of 5.63.

With `Cc1c(C(=O)Nc2ccc(Oc3ccnc4[nH]ccc34)cc2)nnn1-c1ccc(F)c(Cl)c1` the pIC50 (HT-29) was 5.66, the pIC50 (A549) was 6.01 and the pIC50 (MCF7) was 5.20. The pIC50 [2] was 4.90.

`Cc1c(C(=O)Nc2ccc(Oc3ccnc4[nH]ccc34)c(F)c2)nnn1-c1ccccc1` gave a pIC50 (HT-29) of 6.54, a pIC50 (A549) of 6.44 and a pIC50 (MCF7) of 6.46. For the same molecule, the pIC50 [2] was 5.63.

Molecule `Cc1c(C(=O)Nc2ccc(Oc3ccnc4[nH]ccc34)c(F)c2)nnn1-c1ccc(F)c(Cl)c1` has a pIC50 (HT-29) of 5.97 and a pIC50 (A549) of 6.14.

Work on `O=C(Nc1ccc(Oc2ccnc3[nH]ccc23)cc1)c1nnn(-c2ccc(F)cc2)c1C(F)(F)F` yielded a pIC50 (HT-29) of 7.03, a pIC50 (A549) of 6.74 and a pIC50 (MCF7) of 6.68. It also gave a pIC50 [2] of 5.55.

With `O=C(Nc1ccc(Oc2ccnc3[nH]ccc23)cc1)c1nnn(-c2ccccc2F)c1C(F)(F)F` the pIC50 (HT-29) was 6.92, the pIC50 (A549) was 6.68 and the pIC50 (MCF7) was 6.54. It also gave a pIC50 [2] of 5.43.

For `O=C(Nc1ccc(Oc2ccnc3[nH]ccc23)c(F)c1)c1nnn(-c2ccccc2)c1C(F)(F)F`, the pIC50 (HT-29) was 7.04, the pIC50 (A549) was 6.66 and the pIC50 (MCF7) was 5.94. For the same molecule, the pIC50 [2] was 5.63.

In the case of `COc1ccc(-n2nnc(C(=O)Nc3ccc(Oc4ccnc5[nH]ccc45)c(F)c3)c2C(F)(F)F)cc1`, the pIC50 (HT-29) was 6.54, the pIC50 (A549) was 6.44 and the pIC50 (MCF7) was 6.29. The pIC50 [2] was 5.73.

Molecule `Cc1c(C(=O)Nc2ccc(Oc3ccnc4[nH]ccc34)c(F)c2)nnn1-c1ccccc1F` has a pIC50 (HT-29) of 6.74, a pIC50 (A549) of 6.41 and a pIC50 (MCF7) of 6.38. The pIC50 [2] was 5.49.

Work on `O=C(Nc1ccc(Oc2ccnc3[nH]ccc23)cc1)c1nnn(-c2ccccc2)c1C(F)(F)F` yielded a pIC50 (HT-29) of 6.72, a pIC50 (A549) of 6.54 and a pIC50 (MCF7) of 6.59. The pIC50 [2] was 5.45.

For `COc1ccc(-n2nnc(C(=O)Nc3ccc(Oc4ccnc5[nH]ccc45)c(F)c3)c2C)cc1`, the pIC50 (HT-29) was 6.23 and the pIC50 (A549) was 6.15.

`O=C(Nc1ccc(Oc2ccnc3[nH]ccc23)c(F)c1)c1nnn(-c2ccc(F)c(F)c2)c1C(F)(F)F` showed a pIC50 (HT-29) of 6.49, a pIC50 (A549) of 6.46 and a pIC50 (MCF7) of 6.23. It also gave a pIC50 [2] of 5.61.

Work on `Cc1c(C(=O)Nc2ccc(Oc3ccnc4[nH]ccc34)cc2)nnn1-c1ccccc1F` yielded a pIC50 (HT-29) of 6.44, a pIC50 (A549) of 6.49 and a pIC50 (MCF7) of 6.55. For the same molecule, the pIC50 [2] was 5.46.

For `Cc1c(C(=O)Nc2ccc(Oc3ccnc4[nH]ccc34)c(F)c2)nnn1-c1ccc(Cl)c(C(F)(F)F)c1`, the pIC50 (HT-29) was 5.95 and the pIC50 (A549) was 5.63.

For `COc1ccc(-n2nnc(C(=O)Nc3ccc(Oc4ccnc5[nH]ccc45)cc3)c2C)cc1`, the pIC50 (HT-29) was 5.94 and the pIC50 (A549) was 5.62.

In the case of `Cc1c(C(=O)Nc2ccc(Oc3ccnc4[nH]ccc34)cc2)nnn1-c1ccc(F)cc1`, the pIC50 (HT-29) was 6.74, the pIC50 (A549) was 6.66 and the pIC50 (MCF7) was 6.41. For the same molecule, the pIC50 [2] was 5.46.

In the case of `O=C(Nc1ccc(Oc2ccnc3[nH]ccc23)cc1)c1nnn(-c2ccc(F)c(Cl)c2)c1C(F)(F)F`, the pIC50 (HT-29) was 5.99 and the pIC50 (A549) was 5.95.

`O=C(Nc1ccc(Oc2ccnc3[nH]ccc23)c(F)c1)c1nnn(-c2ccc(F)c(Cl)c2)c1C(F)(F)F` showed a pIC50 (HT-29) of 6.20 and a pIC50 (A549) of 6.09.

`Cc1c(C(=O)Nc2ccc(Oc3ccnc4[nH]ccc34)cc2)nnn1-c1ccccc1` showed a pIC50 (HT-29) of 6.46, a pIC50 (A549) of 6.38 and a pIC50 (MCF7) of 6.49. The pIC50 [2] was 5.14.

With `O=C(Nc1ccc(Oc2ccnc3[nH]ccc23)cc1)c1nnn(-c2ccc(F)c(F)c2)c1C(F)(F)F` the pIC50 (HT-29) was 6.28, the pIC50 (A549) was 6.10 and the pIC50 (MCF7) was 6.16. For the same molecule, the pIC50 [2] was 5.14.

For `O=C(Nc1ccc(Oc2ccnc3[nH]ccc23)c(F)c1)c1nnn(-c2ccc(Cl)c(C(F)(F)F)c2)c1C(F)(F)F`, the pIC50 (HT-29) was 5.98 and the pIC50 (A549) was 5.89.

With `Cc1c(C(=O)Nc2ccc(Oc3ccnc4[nH]ccc34)c(F)c2)nnn1-c1ccc(F)c(F)c1` the pIC50 (HT-29) was 6.21, the pIC50 (A549) was 6.24 and the pIC50 (MCF7) was 6.09. For the same molecule, the pIC50 [2] was 5.18.

Molecule `Cc1c(C(=O)Nc2ccc(Oc3ccnc4[nH]ccc34)cc2)nnn1-c1ccc(F)c(F)c1` has a pIC50 (HT-29) of 5.97 and a pIC50 (A549) of 5.65.

`Cc1c(C(=O)Nc2ccc(Oc3ccnc4[nH]ccc34)cc2)nnn1-c1ccc(Cl)c(C(F)(F)F)c1` gave a pIC50 (HT-29) of 5.48, a pIC50 (A549) of 5.55 and a pIC50 (MCF7) of 5.08. The pIC50 [2] was 4.96.

From ChEMBL document CHEMBL3774303, “Discovery of novel pyrrolo[2,3-b]pyridine derivatives bearing 1,2,3-triazole moiety as c-Met kinase inhibitors” (Bioorg Med Chem Lett, 2016)
